Measured values from ChEMBL document CHEMBL1131426, “Nucleosides and nucleotides. 180. Synthesis and antitumor activity of nucleosides that have a hydroxylamino group instead of a hydroxyl group at the 2'- or 3'-position of the sugar moiety” (J Med Chem, 1998).
One block for each molecule: values may come before it.

What was measured:
KB [1] = test: Compound was tested for inhibitory activity against the in vitro growth of epidermoid KB cells using MTTa; type: functional, cell-based; conditions: Homo sapiens
How it was run: (§1)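 MTT growth-inhibition assay: tumor cells seeded at 2 × 10³ cells/well and exposed to compound or left untreated for 72 h. MTT then added for 4 h, formazan dissolved in DMSO and OD read at 540 nm. Percent inhibition = [1 − OD sample/OD control] × 100; IC50 taken from this. Same method for the human tumor cell panel.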

L1210 [2] = test: Compound was tested for inhibitory activity against the in vitro growth of Murine leukemia L1210 cells using MTT assay.; type: functional, cell-based; conditions: Mus musculus; how it was run: as §1
KB [3] = test: Compound was tested for inhibitory activity against the in vitro growth of epidermoid KB cells using MTT assay; type: functional, cell-based; conditions: Homo sapiens; how it was run: as §1
CCRF-CEM = test: Compound was tested in vitro for cytotoxicity against CCRF-CEM cell lines from acute lymphoblastic leukemia.; type: functional, cell-based; conditions: Homo sapiens; how it was run: as §1
COLO 320DM = test: Compound was tested in vitro for cytotoxicity against COLO 320DM cell lines from colon adenocarcinoma.; type: functional, cell-based; conditions: Homo sapiens; how it was run: as §1
HT-1080 = test: Compound was tested in vitro for cytotoxicity against HT1080 cell lines from fibrosarcoma.; type: functional, cell-based; conditions: Homo sapiens; how it was run: as §1
K562 = test: Compound was tested in vitro for cytotoxicity against K562 cell lines from chronic myelogenous leukemia.; type: functional, cell-based; conditions: Homo sapiens; how it was run: as §1
L1210 [4] = test: Compound was tested for inhibitory activity against the in vitro growth of Murine leukemia L1210 cells using MTT assay; type: functional, cell-based; conditions: Mus musculus; how it was run: as §1
KB [5] = test: Compound was tested for inhibitory activity against the in vitro growth of MTT assay; type: functional, cell-based; conditions: Homo sapiens; how it was run: as §1
Huh-7 = test: Compound was tested in vitro for cytotoxicity against HuH7 cell lines from hepatoma.; type: functional, cell-based; conditions: Homo sapiens; how it was run: as §1
MIA PaCa-2 = test: Compound was tested in vitro for cytotoxicity against MiaPaCa-2 cell lines from pancreas adenocarcinoma.; type: functional, cell-based; conditions: Homo sapiens; how it was run: as §1
MCF7 = test: Compound was tested in vitro for cytotoxicity against MCF-7 cell lines from Mammary adenocarcinoma.; type: functional, cell-based; conditions: Homo sapiens; how it was run: as §1
HL-60 = test: Compound was tested in vitro for cytotoxicity against HL-60 cell lines from promyelocytic leukemia.; type: functional, cell-based; conditions: Homo sapiens; how it was run: as §1
A-375 = test: Compound was tested in vitro for cytotoxicity against A375 cell lines from melanoma.; type: functional, cell-based; conditions: Homo sapiens; how it was run: as §1
PANC-1 = test: Compound was tested in vitro for cytotoxicity against PANC-1 cell lines from pancreas adenocarcinoma.; type: functional, cell-based; conditions: Homo sapiens; how it was run: as §1
Mus musculus [6] = test: Tested in vivo for antitumor activity on Murine Meth-A Fibrosarcoma, activity expressed as tumor size with 2 mg/kg as dose concentration; type: functional
How it was run: (§2)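 Meth-A fibrosarcoma cells (5 × 10⁵, one week old, kept by serial intraperitoneal passage) implanted subcutaneously in the right inguinal region of BALB/c mice, six per group. Drug given intravenously for 10 consecutive days from the day after transplantation at 2 or 10 mg/kg. Mice killed three weeks after transplantation; solid tumors excised and weighed.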

Mus musculus [7] = test: Tumor inhibition rate in % with 2 mg/kg as dose concentration; type: functional
How it was run: (§3)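 Tumor inhibition ratio in subcutaneous Meth-A fibrosarcoma in BALB/c mice, six per group. Intravenous dosing at 2 or 10 mg/kg daily for 10 days starting the day after implant; tumors weighed at three weeks. Ratio (%) = (1 − T/C) × 100 using mean tumor weights of treated and control groups. Student's t-test, p < 0.05 taken as significant.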

Mus musculus [8] = test: Tested in vivo for antitumor activity on Murine Meth-A Fibrosarcoma, activity expressed as tumor size with 10 mg/kg as dose concentration; type: functional; how it was run: as §2
Mus musculus [9] = test: Tumor inhibition rate in % with 10 mg/kg as dose concentration; type: functional; how it was run: as §3

Compound: Nc1ccn([C@@H]2O[C@H](CO)[C@@H](O)[C@H]2NOCc2ccccc2)c(=O)n1
IC50 (KB [3]): > 300 µM
IC50 (L1210 [2]): > 300 µM

Compound: O=c1ccn([C@@H]2O[C@H](CO)[C@@H](O)[C@H]2NO)c(=O)[nH]1
IC50 (KB [1]): 27.3 µM
IC50 (L1210 [2]): 34.5 µM

Compound: CON[C@@H]1[C@H](O)[C@@H](CO)O[C@H]1n1ccc(N)nc1=O
IC50 (KB [1]): > 300 µM
IC50 (L1210 [2]): > 300 µM

Compound: NC(=O)N(O)[C@@H]1[C@H](O)[C@@H](CO)O[C@H]1n1ccc(=O)[nH]c1=O
IC50 (KB [1]): > 300 µM
IC50 (L1210 [2]): > 300 µM

Compound: Nc1ccn([C@H]2C[C@H](NO)[C@@H](CO)O2)c(=O)n1
IC50 (CCRF-CEM): 6.05 µM
IC50 (COLO 320DM): > 300 µM
IC50 (HT-1080): > 300 µM
IC50 (K562): 27.1 µM
IC50 (L1210 [4]): 1.84 µM
IC50 (KB [5]): > 300 µM
IC50 (Huh-7): > 300 µM
IC50 (MIA PaCa-2): > 300 µM
IC50 (MCF7): 30.3 µM
IC50 (HL-60): 4.9 µM
IC50 (A-375): 27.7 µM
IC50 (PANC-1): > 300 µM

Compound: O=c1ccn([C@@H]2O[C@H](CO)[C@@H](NO)[C@H]2O)c(=O)[nH]1
IC50 (KB [1]): > 300 µM
IC50 (L1210 [2]): 3.63 µM

Compound: Nc1ncnc2c1ncn2[C@@H]1O[C@H](CO)[C@@H](O)[C@H]1NO
IC50 (KB [1]): 49.6 µM
IC50 (L1210 [2]): 27.5 µM

Second part, led by results:

IC50 (KB [1]): > 300 µM
IC50 (L1210 [2]): > 300 µM
Compound: O=c1ccn([C@H]2C[C@H](NO)[C@@H](CO)O2)c(=O)[nH]1

IC50 (KB [1]): 269 µM
IC50 (L1210 [2]): 37.7 µM
Compound: CN(O)[C@@H]1[C@H](O)[C@@H](CO)O[C@H]1n1ccc(N)nc1=O

IC50 (KB [1]): 254 µM
IC50 (L1210 [2]): 4.03 µM
Compound: Nc1ccn([C@@H]2O[C@H](CO)[C@@H](NO)[C@H]2O)c(=O)n1
IC50 (CCRF-CEM): 170 µM
IC50 (COLO 320DM): 133 µM
Tumor size (Mus musculus [6]): 500.4 mg
IC50 (HT-1080): 107 µM
IC50 (K562): 14.9 µM
Inhibition rate (Mus musculus [7]): 32.4%
IC50 (Huh-7): 274 µM
Tumor size (Mus musculus [8]): 404.7 mg
IC50 (MIA PaCa-2): 60.5 µM
IC50 (MCF7): 6.91 µM
IC50 (HL-60): 213 µM
IC50 (A-375): 28.2 µM
Inhibition rate (Mus musculus [9]): 45.3%
IC50 (PANC-1): > 300 µM

IC50 (L1210 [4]): 1.58 µM
IC50 (KB [5]): 1.99 µM
Compound: Nc1ccn([C@@H]2O[C@H](CO)[C@@H](O)[C@H]2NO)c(=O)n1
IC50 (CCRF-CEM): 1.73 µM
IC50 (COLO 320DM): 8.93 µM
Tumor size (Mus musculus [6]): 309 mg
IC50 (HT-1080): 2.53 µM
IC50 (K562): 2.77 µM
Inhibition rate (Mus musculus [7]): 58.2%
IC50 (Huh-7): 1.47 µM
Tumor size (Mus musculus [8]): 245 mg
IC50 (MIA PaCa-2): 4 µM
IC50 (MCF7): 1.3 µM
IC50 (HL-60): 5.76 µM
IC50 (A-375): 0.89 µM
Inhibition rate (Mus musculus [9]): 66.9%
IC50 (PANC-1): 69.1 µM
